Source: ChEMBL document CHEMBL3745687, “Synthesis and Biological Activity of 2-Methylene Analogues of Calcitriol and Related Compounds” (2015)
The source made the active and inactive calls. The rule behind the calls is not given here.

What was measured:
[1] = target: T1, Vitamin D3 receptor (Rattus norvegicus) (UniProt P13053); test: Ratio of 1alpha,25-dihydroxyvitamin D3 Ki to compound Ki for full length recombinant rat vitamin D receptor by scintillation counting analysis
T1 sequence (whole entry): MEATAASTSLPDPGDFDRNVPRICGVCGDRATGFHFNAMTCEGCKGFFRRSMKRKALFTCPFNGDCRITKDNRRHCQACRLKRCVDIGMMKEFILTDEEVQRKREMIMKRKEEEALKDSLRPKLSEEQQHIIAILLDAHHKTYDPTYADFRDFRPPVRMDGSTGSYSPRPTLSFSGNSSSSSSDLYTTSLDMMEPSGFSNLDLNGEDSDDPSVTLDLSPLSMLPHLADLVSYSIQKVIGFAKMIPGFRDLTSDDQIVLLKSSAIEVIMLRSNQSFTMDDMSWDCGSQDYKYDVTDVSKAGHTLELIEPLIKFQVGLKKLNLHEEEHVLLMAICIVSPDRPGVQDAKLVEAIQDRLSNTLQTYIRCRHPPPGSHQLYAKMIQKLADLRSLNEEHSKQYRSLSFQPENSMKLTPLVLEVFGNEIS
Method in brief: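 Competitive binding against radiolabeled 1α,25-(OH)2D3 at 1 nM, with Kd of 0.2 nM used in Ki derivation from dose–response curves. Duplicate runs on two separate occasions. Reported as the average ratio of 1α,25-(OH)2D3 Ki to analogue Ki.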

Rattus norvegicus [2] = test: Effect on intestinal calcium transport in weanling Sprague-Dawley rat assessed as increase in ratio of serosal to mucosal calcium level at 7020 pmol/day administered as 4 consecutive daily doses measured 24 hrs after last dose relative to control; assay type: functional
Method in brief: (§1)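 Same rats, on 0.47% Ca diet for 1 week, then 0.02% Ca for 2 weeks. Four intraperitoneal doses about 24 h apart were given during the last week. 24 h after the final dose, the first 10 cm of intestine was taken for calcium transport measurement by the everted gut sac method.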

Rattus norvegicus [3] = test: Effect on bone calcium mobilization in weanling Sprague-Dawley rat assessed as serum calcium level at 7020 pmol/day administered as 4 consecutive daily doses measured 24 hrs after last dose relative to control; assay type: functional
Method in brief: (§2)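 Rats switched to a 0.47% Ca diet for 1 week, then 0.02% Ca diet for 2 weeks. Dosing started in the final week on the 0.02% Ca diet: four consecutive intraperitoneal doses about 24 h apart. Blood taken from the severed neck 24 h after the last dose. Serum calcium measured as the index of bone calcium mobilization.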

Rattus norvegicus [4] = test: Effect on intestinal calcium transport in weanling Sprague-Dawley rat assessed as increase in ratio of serosal to mucosal calcium level at 2340 pmol/day administered as 4 consecutive daily doses measured 24 hrs after last dose relative to control; assay type: functional; method in brief: as §1
Rattus norvegicus [5] = test: Effect on intestinal calcium transport in weanling Sprague-Dawley rat assessed as increase in ratio of serosal to mucosal calcium level at 87 pmol/day administered as 4 consecutive daily doses measured 24 hrs after last dose relative to control; assay type: functional; method in brief: as §1
Rattus norvegicus [6] = test: Effect on bone calcium mobilization in weanling Sprague-Dawley rat assessed as serum calcium level at 87 pmol/day administered as 4 consecutive daily doses measured 24 hrs after last dose relative to control; assay type: functional; method in brief: as §2
Rattus norvegicus [7] = test: Effect on bone calcium mobilization in weanling Sprague-Dawley rat assessed as serum calcium level at 2340 pmol/day administered as 4 consecutive daily doses measured 24 hrs after last dose relative to control; assay type: functional; method in brief: as §2
HL-60 = test: Ratio of 1alpha,25-dihydroxyvitamin D3 ED50 to compound ED50 for induction of human HL60 promyelocytes differentiation to monocytes after 4 days by NBT reduction assay; assay type: functional
Method in brief: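 HL-60 promyelocyte-to-monocyte differentiation scored as percentage of cells reducing nitro blue tetrazolium. Run in duplicate, repeated twice. ED50, the concentration giving 50% maturation, taken from dose–response curves; expressed as the average ratio of 1α,25-(OH)2D3 ED50 to analogue ED50.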

[8] = target: T1, Vitamin D3 receptor (Rattus norvegicus); test: Ratio of 1alpha,25-dihydroxyvitamin D3 ED50 to compound ED50 for VDR-mediated 24-hydroxylase gene expression in rat ROS 17/2.8 cells after 16 hrs by luciferase reprter assay; assay type: cell-based
Method in brief: (§3)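 Rat osteosarcoma cells stably transfected with a 24-hydroxylase gene reporter plasmid; luciferase activity read across a dose range. ED50 is the concentration raising luciferase activity by 50%, taken from dose–response curves. Ratio line reports 1α,25-(OH)2D3 ED50 divided by analogue ED50.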

Rattus norvegicus [9] = test: Effect on intestinal calcium transport in weanling Sprague-Dawley rat assessed as increase in ratio of serosal to mucosal calcium level at 780 pmol/day administered as 4 consecutive daily doses measured 24 hrs after last dose relative to control; assay type: functional; method in brief: as §1
Rattus norvegicus [10] = test: Effect on bone calcium mobilization in weanling Sprague-Dawley rat assessed as serum calcium level at 780 pmol/day administered as 4 consecutive daily doses measured 24 hrs after last dose relative to control; assay type: functional; method in brief: as §2
Rattus norvegicus [11] = test: Effect on bone calcium mobilization in weanling Sprague-Dawley rat assessed as serum calcium level at 32 pmol/day administered as 4 consecutive daily doses measured 24 hrs after last dose relative to control; assay type: functional; method in brief: as §2
Rattus norvegicus [12] = test: Effect on intestinal calcium transport in weanling Sprague-Dawley rat assessed as increase in ratio of serosal to mucosal calcium level at 32 pmol/day administered as 4 consecutive daily doses measured 24 hrs after last dose relative to control; assay type: functional; method in brief: as §1
Rattus norvegicus [13] = test: Effect on bone calcium mobilization in weanling Sprague-Dawley rat assessed as serum calcium level at 260 pmol/day administered as 4 consecutive daily doses measured 24 hrs after last dose relative to control; assay type: functional; method in brief: as §2
Rattus norvegicus [14] = test: Effect on bone calcium mobilization in weanling Sprague-Dawley rat assessed as serum calcium level at 16 pmol/day administered as 4 consecutive daily doses measured 24 hrs after last dose relative to control; assay type: functional; method in brief: as §2
Rattus norvegicus [15] = test: Effect on intestinal calcium transport in weanling Sprague-Dawley rat assessed as increase in ratio of serosal to mucosal calcium level at 260 pmol/day administered as 4 consecutive daily doses measured 24 hrs after last dose relative to control; assay type: functional; method in brief: as §1
Rattus norvegicus [16] = test: Effect on intestinal calcium transport in weanling Sprague-Dawley rat assessed as increase in ratio of serosal to mucosal calcium level at 16 pmol/day administered as 4 consecutive daily doses measured 24 hrs after last dose relative to control; assay type: functional; method in brief: as §1
[17] = target: T1, Vitamin D3 receptor (Rattus norvegicus); test: Induction of VDR transcriptional activity assessed as activation of 24-hydroxylase gene expression in rat ROS 17/2.8 cells after 16 hrs by luciferase reprter assay; assay type: cell-based; method in brief: as §3

| Compound | Ratio Ki [1] | Ratio (Rattus norvegicus [2]) | Activity (Rattus norvegicus [3]) [mg/dL] | Ratio (Rattus norvegicus [4]) | Ratio (Rattus norvegicus [5]) | Activity (Rattus norvegicus [6]) [mg/dL] | Activity (Rattus norvegicus [7]) [mg/dL] | Ratio ED50 (HL-60) | Ratio ED50 [8] | Ratio (Rattus norvegicus [9]) | Activity (Rattus norvegicus [10]) [mg/dL] | Activity (Rattus norvegicus [11]) [mg/dL] | Ratio (Rattus norvegicus [12]) | Activity (Rattus norvegicus [13]) [mg/dL] | Activity (Rattus norvegicus [14]) [mg/dL] | Ratio (Rattus norvegicus [15]) | Ratio (Rattus norvegicus [16]) | Activity [17] |
| --- | --- | --- | --- | --- | --- | --- | --- | --- | --- | --- | --- | --- | --- | --- | --- | --- | --- | --- |
| C=C1/C(=C/C=C2\CCC[C@]3(C)[C@@H]([C@H](C)CCCC(C)(C)O)CC[C@@H]23)C[C@@H](O)C(=C)[C@@H]1O | 2.5 | 3.2 | 2.2 | 3 | 2.1 | 0.5 | 2.2 | 0.4 | 1 | 1.2 | 1.3 | 0.3 | 2.3 |  |  |  |  |  |
| C=C1/C(=C\C=C2/CCC[C@]3(C)[C@@H]([C@@H](C)CCCC(C)(C)O)CC[C@@H]23)C[C@@H](O)C(=C)[C@@H]1O | 1.1 | 7.3 | 6 |  | 5.4 | 2.8 |  | 29 | 10 | 9.3 | 5.9 | 1.1 | 5 | 3.4 | 0.7 | 5 | 3 | Active |
| C=C1/C(=C\C=C2/CCC[C@]3(C)[C@@H]([C@H](C)CCCC(C)(C)O)CC[C@@H]23)C[C@@H](O)C[C@@H]1O [CALCITRIOL] |  |  |  |  | 3.1 | 0.3 |  |  |  | 1.9 | 2.1 |  |  |  |  |  |  | Active |
| C=C1/C(=C\C=C2/CCC[C@]3(C)[C@@H]([C@@H](C)CCCC(C)C)CC[C@@H]23)C[C@@H](O)C(=C)[C@@H]1O | 0.01 |  | 4.8 |  |  | 0.4 |  | 0.7 | 0.07 |  | 3.3 |  |  |  |  |  |  | Dose-dependent effect |
| C=C1/C(=C\C=C2/CCC[C@]3(C)[C@@H]([C@H](C)CCCC(C)(C)O)CC[C@@H]23)C[C@@H](O)C(=C)[C@@H]1O | 1.4 | 9.2 | 7.3 |  | 5.1 | 2.2 |  | 0.7 | 1 | 5.2 | 5 | 1.4 | 2.4 |  |  |  |  |  |
| C=C1/C(=C\C=C2/CCC[C@]3(C)[C@@H]([C@H](C)CCCC(C)C)CC[C@@H]23)C[C@@H](O)C(=C)[C@@H]1O | 0.01 | 6 | 6 |  | 4.6 | 0.9 |  | 0.07 | 0.07 | 5.8 | 3.8 |  |  |  |  |  |  | Dose-dependent effect |
| C=C1[C@H](O)CC(=C/C=C2\CCC[C@]3(C)[C@@H]([C@@H](C)CCCC(C)(C)O)CC[C@@H]23)C[C@H]1O [DP001] | 1 |  |  |  |  |  |  | 25 | 29 |  |  |  |  |  |  |  |  |  |
| C=C1/C(=C/C=C2\CCC[C@]3(C)[C@@H]([C@@H](C)CCCC(C)(C)O)CC[C@@H]23)C[C@@H](O)C(=C)[C@@H]1O | 1.1 |  |  |  | 2.9 | 0.6 |  | 20 | 5 | 4.5 | 4 | 0 | 0.9 | 1.2 |  | 2.6 |  | Active |
